Experimental data: ChEMBL document CHEMBL1132437, “Synthesis and antimicrobial activity of 4H-4-oxoquinolizine derivatives: consequences of structural modification at the C-8 position” (1999)
≈ marks a conversion by molar mass, not a printed value.

Tests used:
Escherichia coli [1] = assay: In vivo efficacy against Escherichia coli JUHL in mouse protection test after p.o. administration.; assay type: functional; conditions: Escherichia coli, po; read-out: ED50
In short: (§1)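 Mouse protection model: mice infected intravenously with 100-fold LD50 of the organism. Compound given by subcutaneous injection or oral gavage at 1 and 5 h after infection, over a dose range. Deaths tracked for 7 days post-inoculation. ED50 is the dose giving 50% survival of treated mice over the trial.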

Staphylococcus aureus [2] = assay: In vivo efficacy against Staphylococcus aureus NCTC 10649M in mouse; assay type: functional; conditions: Staphylococcus aureus; read-out: ED50; in short: as §1
Escherichia coli [3] = assay: In vitro antibacterial activity against gram negative Escherichia coli KNK 437; assay type: functional; conditions: Escherichia coli; read-out: MIC
In short: (§2)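 Agar dilution MIC determination following the National Committee for Clinical Laboratory Standards recommendations.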

Escherichia coli [4] = assay: In vivo efficacy against Escherichia coli JUHL in mouse protection test after subcutaneous administration; assay type: functional; conditions: Escherichia coli, sc; read-out: ED50; in short: as §1
Staphylococcus aureus [5] = assay: In vivo efficacy against Staphylococcus aureus NCTC 10649M in mouse protection test after p.o. administration.; assay type: functional; conditions: Staphylococcus aureus, po; read-out: ED50; in short: as §1
Burkholderia cepacia = assay: In vitro antibacterial activity against gram negative Pseudomonas cepacia 2961; assay type: functional; in short: as §2
Streptococcus pyogenes = assay: In vitro antibacterial activity against gram positive Streptococcus pyogenes 930; assay type: functional; in short: as §2
Pseudomonas aeruginosa [6] = assay: In vitro antibacterial activity against gram negative P. aeruginosa DPHP 5263; assay type: functional; in short: as §2
Staphylococcus aureus [7] = assay: In vitro antibacterial activity against gram-positive Staphylococcus aureus NCTC 10649M; assay type: functional; in short: as §2
Staphylococcus aureus [8] = assay: In vitro antibacterial activity against gram-positive Staphylococcus aureus 1775; assay type: functional; in short: as §2
Pseudomonas aeruginosa [9] = assay: In vivo efficacy against Pseudomonas aeruginosa 5007 in mouse protection test after administration by oral gavage; assay type: functional; conditions: Pseudomonas aeruginosa, po; read-out: ED50; in short: as §1
Pseudomonas aeruginosa [10] = assay: In vivo efficacy against Pseudomonas aeruginosa 5007 in mouse protection test after subcutaneous administration; assay type: functional; conditions: Pseudomonas aeruginosa, sc; read-out: ED50; in short: as §1
Pseudomonas aeruginosa [11] = assay: In vitro antibacterial activity against Gram-negative Pseudomonas aeruginosa 5007; assay type: functional; in short: as §2
Enterococcus faecium = assay: In vitro antibacterial activity against gram-positive Enterococcus faecium ATCC 8043; assay type: functional; in short: as §2
Mus musculus [12] = assay: IIn vivo efficacy against Escherichia coli JUHL in mouse protection test after administration by oral gavage; assay type: functional; in short: as §1
Mus musculus [13] = assay: In vivo efficacy against Pseudomonas aeruginosa 5007 in mouse protection test after administration by oral gavage.; assay type: functional; in short: as §1
Mus musculus [14] = assay: In vivo efficacy against Pseudomonas aeruginosa 5007 in mouse protection test […]; assay type: functional; in short: as §1
Streptococcus pneumoniae = assay: In vivo efficacy against Streptococcus pneumoniae ATCC 6303 in mouse protection test after s.c. administration.; assay type: functional; conditions: Streptococcus pneumoniae, sc; read-out: ED50; in short: as §1
Mus musculus [15] = assay: In vivo efficacy against Streptococcus pneumoniae ATCC 6303 in mouse protection test after administration by oral gavage; assay type: functional; in short: as §1
Escherichia coli [16] = assay: In vitro antibacterial activity against Escherichia coli KNK 437 a ciprofloxacin less sensitive strain; assay type: functional; in short: as §2
Mus musculus [17] = assay: In vivo efficacy against Staphylococcus aureus NCTC 10649M in mouse protection test
Pseudomonas aeruginosa [18] = assay: Not Plasmodium species; assay type: functional
[19] = Burkholderia cepacia, read-out: MIC
[20] = Streptococcus pyogenes, read-out: MIC
[21] = Pseudomonas aeruginosa, DPHP 5263, read-out: MIC
[22] = Staphylococcus aureus, NCTC 10649, read-out: MIC
[23] = Staphylococcus aureus, read-out: MIC
[24] = Pseudomonas aeruginosa, read-out: MIC
[25] = Enterococcus faecium, ATCC 8043, read-out: MIC

Row | SMILES | ED50 (Escherichia coli [1]) [mg/kg] | ED50 (Staphylococcus aureus [2]) [mg/kg] | MIC (Escherichia coli [3]) [µg/mL] | ED50 (Escherichia coli [4]) [mg/kg] | ED50 (Staphylococcus aureus [5]) [mg/kg] | MIC (Burkholderia cepacia; [19]) [µg/mL] | MIC (Streptococcus pyogenes; [20]) [µg/mL] | MIC (Pseudomonas aeruginosa [6]; [21]) [µg/mL] | MIC (Staphylococcus aureus [7]; [22]) [µg/mL] | MIC (Staphylococcus aureus [8]; [23]) [µg/mL] | ED50 (Pseudomonas aeruginosa [10]) [mg/kg] | MIC (Pseudomonas aeruginosa [11]; [24]) [µg/mL] | MIC (Enterococcus faecium; [25]) [µg/mL] | other results
1 | Cc1c(N2C[C@@H]3CCCC[C@]3(CN)C2)c(F)cn2c(=O)c(C(=O)O)cc(C3CC3)c12 | > 20 | 1.8 | 1.56 (≈ 3.77 µM) | > 5 | 17.7 | 3.1 (≈ 7.5 µM) | 0.02 (≈ 0.0484 µM) | 50 (≈ 121 µM) | 0.002 (≈ 0.00484 µM) | 0.2 (≈ 0.484 µM) | > 32 | 3.1 (≈ 7.5 µM) | 0.02 (≈ 0.0484 µM) | ED50 (Pseudomonas aeruginosa [9]): > 50 mg/kg
2 | Cc1c(N2C[C@H]3NCCO[C@@H]3C2)c(F)cn2c(=O)c(C(=O)O)cc(C3CC3)c12 |  | 6 | 0.78 (≈ 2.01 µM) | > 5 | 11.5 | 3.1 (≈ 8 µM) | 0.2 (≈ 0.516 µM) | 25 (≈ 64.5 µM) | 0.05 (≈ 0.129 µM) | 0.78 (≈ 2.01 µM) | > 32 | 1.56 (≈ 4.03 µM) | 0.2 (≈ 0.516 µM) | ED50 (Mus musculus [12]): > 20 mg/kg; ED50 (Mus musculus [13]): > 50 mg/kg
3 | Cc1c(N2CC[C@H](NC3CC3)C2)c(F)cn2c(=O)c(C(=O)O)cc(C3CC3)c12 | 16.5 | 3.6 | 0.2 (≈ 0.519 µM) | 5 | 25 | 0.39 (≈ 1.01 µM) | 0.05 (≈ 0.13 µM) | 12.5 (≈ 32.4 µM) | 0.02 (≈ 0.0519 µM) | 0.39 (≈ 1.01 µM) | > 32 | 0.39 (≈ 1.01 µM) | 0.2 (≈ 0.519 µM) | ED50 (Mus musculus [14]): > 50 mg/kg; ED50 (Streptococcus pneumoniae): > 8 mg/kg; ED50 (Mus musculus [15]): 23.1 mg/kg
4 | Cc1c(N2CC[C@H](N)C2)c(F)cn2c(=O)c(C(=O)O)cc(C3CC3)c12 (stereo in doubt; -(S)-3i) [ABT-719] |  |  |  |  |  |  |  |  |  |  |  |  |  | MIC (Burkholderia cepacia): 0.39 µg/mL (≈ 1.13 µM); MIC (Streptococcus pyogenes): 0.02 µg/mL (≈ 0.0579 µM); MIC (Pseudomonas aeruginosa [6]): 0.39 µg/mL (≈ 1.13 µM); MIC (Staphylococcus aureus [7]): 0.01 µg/mL (≈ 0.029 µM); MIC (Staphylococcus aureus [8]): 0.78 µg/mL (≈ 2.26 µM); MIC (Escherichia coli [16]): 0.02 µg/mL (≈ 0.0579 µM); MIC (Pseudomonas aeruginosa [11]): 0.05 µg/mL (≈ 0.145 µM); MIC (Enterococcus faecium): 0.02 µg/mL (≈ 0.0579 µM)
5 | Cc1c(N2CCCC(NC3CC3)C2)c(F)cn2c(=O)c(C(=O)O)cc(C3CC3)c12 (stereo not drawn) | 8 |  | 0.2 (≈ 0.501 µM) | 2.8 | 2.1 | 3.1 (≈ 7.76 µM) | 0.05 (≈ 0.125 µM) | 25 (≈ 62.6 µM) | 0.01 (≈ 0.025 µM) | 1.56 (≈ 3.91 µM) | > 32 | 0.39 (≈ 0.976 µM) | 0.05 (≈ 0.125 µM) | ED50 (Mus musculus [17]): 0.4 mg/kg; ED50 (Streptococcus pneumoniae): 1 mg/kg; ED50 (Mus musculus [15]): 2.5 mg/kg; ED50 (Pseudomonas aeruginosa [9]): > 50 mg/kg
6 | Cc1c(N2CC[C@@H]3[C@H](N)[C@@H]3C2)c(F)cn2c(=O)c(C(=O)O)cc(C3CC3)c12 | 5 |  | 0.2 (≈ 0.538 µM) | 0.9 | 4.1 | 3.1 (≈ 8.35 µM) | 0.05 (≈ 0.135 µM) | 6.2 (≈ 16.7 µM) | 0.02 (≈ 0.0538 µM) | 1.56 (≈ 4.2 µM) |  | 0.39 (≈ 1.05 µM) | 0.05 (≈ 0.135 µM) | ED50 (Mus musculus [17]): 1.2 mg/kg
7 | Cc1c(N2CCC2)c(F)cn2c(=O)c(C(=O)O)cc(C3CC3)c12 |  |  | 3.1 (≈ 9.8 µM) |  |  | 3.1 (≈ 9.8 µM) | 0.78 (≈ 2.47 µM) | > 10 | 0.2 (≈ 0.632 µM) | 3.1 (≈ 9.8 µM) |  |  | 0.78 (≈ 2.47 µM) | MIC (Pseudomonas aeruginosa [18]): 3.1 µg/mL (≈ 9.8 µM)
8 | Cc1c(N2CCCC2)c(F)cn2c(=O)c(C(=O)O)cc(C3CC3)c12 |  | > 12 | 0.39 (≈ 1.18 µM) | > 50 |  | 0.78 (≈ 2.36 µM) | 0.2 (≈ 0.605 µM) | > 100 | 0.02 (≈ 0.0605 µM) | 0.78 (≈ 2.36 µM) |  |  | 0.2 (≈ 0.605 µM) | MIC (Pseudomonas aeruginosa [18]): 0.78 µg/mL (≈ 2.36 µM)
